This is a sample that favours compounds with a hit; in the whole collection about 2.5% have one here.
SR-BI DiI-HDL act: enhances SR-BI lipid uptake from DiI-HDL | CHO ldlA[mSR-BI] cells, DiI-HDL uptake fluorescence, 3 h; 100 = double the neutral-control signal | activation, % at 12.5 µM | 0.096% of 320,000 active | AID 504775;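 active means mean replicate activation of at least 60% and every replicate at or above 60%; inconclusive means mean or all-replicate condition met, but not both; inactive means mean below 60% and not all replicates reaching 60%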;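 further: 0% = median plate neutral-control signal and 100% = twice that signal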
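Material: SR-BI-overexpressing, LDLR-lacking CHO cells | Dosing: Single compound concentration, delivered by pin transfer | Probe or stimulus: Labelled HDL, 10 µg/mL | Signal: Bottom-read cell fluorescence after medium removal, ex 550/em 595 nm | Schedule: 3 h, 37 °C | Evaluation: HDL uptake via cellular fluorescence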
SR-BI DiI inh: blocks mouse SR-BI lipid uptake from DiI-HDL | inhibition, % at 12.5 µM | ldlA[mSR-BI] CHO cells, DiI-HDL uptake fluorescence, 3 h | 0.96% of 320,000 active;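 active means mean replicate inhibition of at least 70% and a set share of replicates each scoring 70 or more; inconclusive means meets just one of the two criteria; inactive means fails both criteria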;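 further: 0% = median of neutral control wells and 100% = median of positive control wells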
Target sequence (Q61009 whole entry, looked up): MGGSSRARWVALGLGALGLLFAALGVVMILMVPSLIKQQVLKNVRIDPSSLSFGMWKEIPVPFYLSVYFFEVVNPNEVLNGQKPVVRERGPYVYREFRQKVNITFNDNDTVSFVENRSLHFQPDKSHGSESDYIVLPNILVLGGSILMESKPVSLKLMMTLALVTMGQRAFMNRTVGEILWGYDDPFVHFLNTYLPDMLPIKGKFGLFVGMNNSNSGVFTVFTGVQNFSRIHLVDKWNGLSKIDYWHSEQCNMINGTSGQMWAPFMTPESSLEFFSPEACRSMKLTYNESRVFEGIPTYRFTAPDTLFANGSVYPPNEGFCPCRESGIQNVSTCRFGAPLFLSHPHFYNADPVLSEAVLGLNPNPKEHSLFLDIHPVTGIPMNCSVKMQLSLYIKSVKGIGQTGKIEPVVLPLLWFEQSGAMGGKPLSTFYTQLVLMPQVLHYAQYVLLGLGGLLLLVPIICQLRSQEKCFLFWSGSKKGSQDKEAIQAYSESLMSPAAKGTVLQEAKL
Vif imaging: HIV Vif inhibition; 0.35% of 340,000 active; inhibition, % at 7.49 µM; HEK293T cells, Vif self-association by quenched fluorescence, imaging, 24 h; AID 602346; in the data active means inhibition above about 50%, passing the limit was not always enough; inconclusive means no clear call, values can overlap the other calls; inactive means below about 31%
SMARCA2 activ: increases SMARCA2 function in MMTV reporter cells; AID 652017; activation, % at 9.1 µM; 1% of 370,000 active; MG213 cells, MMTV-luciferase reporter, dexamethasone, overnight; in the data active means activation above about 7.8%;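 further: 0% = vehicle wells and 100% = reference activator wells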
H9c2 TAG inh: triacylglycerol accumulation inhibition | H9c2 cells, Nile Red lipid (TAG) fluorescence; cells loaded with 200 µM oleic acid | inhibition, % at 12.5 µM | 0.66% of 230,000 active | AID 651582;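 active means pattern-corrected inhibition of lipid staining of at least 50% with the nuclear-stain viability signal not falling by more than 50%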;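 further: 0% = DMSO wells and 100% = triacsin C control wells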
SMARCA2 conf: SMARCA2 activation, confirmation screen | shares compounds with SMARCA2 activ | MG213 cells, MMTV-luciferase with dexamethasone, luminescence, overnight; MG213 cells expressing E1A, Rb sequestered; DMSO wells 0%, reference activator 100% | activation, % at 9.1 µM | 30% of 3,500 active | AID 652260;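 active means activation above its plate's cutoff, the mean activation of tested wells plus 3 SD, cut at about 7.9% in these data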
VP16 Luc act: GAL4-VP16 reporter activation counter-screen; shares compounds with SMARCA2 activ; HEK293 GAL4-VP16 pG5luc reporter, luciferase luminescence; scaled: DMSO wells 0%, SAHA wells 100%; activation, % at 9.1 µM; 41% of 3,500 active; AID 686939;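 active means activation above the solvent-only control well mean plus 3 SD, averaged across control plates, cut at about 5.2% in these data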
Active calls of the source: *; ? = inconclusive; · = no result shown.

SMILES	SR-BI DiI-HDL act	SR-BI DiI inh	Vif imaging	SMARCA2 activ	H9c2 TAG inh	SMARCA2 conf	VP16 Luc act
O=C(/C=C/Nc1ccc(F)cc1)c1cccs1	6	-6	-4	8.8*	-12	11*	14*
Cc1cn([C@H]2C[C@H](O)[C@@H](/C=C/C(=O)NCc3ccco3)O2)c(=O)[nH]c1=O	·	·	1	10*	·	-1	1
Cc1cc(NC(=O)CC2CCCC2)ccc1Br	-15	15	-2	11*	·	7	8.6*
COc1cccc(C(=O)N2CCC[C@@H]2C(=O)N2CCC[C@@H]2C(=O)NCc2ccccc2)c1	·	·	·	1	·	·	·
CCOCCOC(=O)c1[nH]c2c(c1C)C(=O)CC(c1cc(OC)c(OC)c(OC)c1)C2 (stereo not given)	-53	53	-11	-3	·	·	·
Cn1c(C(=O)N2CCCC2)cc2c(=O)n(C)c3ccccc3c21	-2	2	1	0	9	·	·
CSc1ccc(/C=N/NC(=O)c2cccc(O)c2)cc1	3	-3	18	9.6*	-17	6	14*
O=C(O)CCCC(=O)OCCCc1cc2ccccc2c(=O)o1	·	·	·	-2	·	·	·
O=C(c1ccc(F)c(F)c1)N1CCC(Oc2cccnc2)CC1	·	·	·	3	·	·	·
CC1(N=Cc2cc(Cl)ccc2O)COP(=O)(Nc2ccccc2)OC1 (stereo not given)	14	-14	-2	8.2*	10	-1	1
CCn1nc(C)cc1C(=O)N1CCc2c([nH]c3ccccc23)C1c1cc(F)ccc1F (stereo not given)	-29	29	-1	9.0*	·	4	6.3*
CC(C)(C)Cc1c(-c2ccco2)nc2ccc(Cl)cn12	·	·	·	13*	·	1	1
Clc1ccccc1CSc1cnnc2ccccc12	14	-14	13	9.0*	-1	1	5
Cn1cnc([N+](=O)[O-])c1Sc1nnc(-c2ccccc2)c(-c2ccccc2)n1	·	·	·	-2	·	·	·
C[C@H]1/C=C/CC(=O)N[C@@H](c2ccccc2)[C@@H](C)/C=C/CC(=O)N[C@H]1c1ccccc1	·	·	·	0	·	·	·
COCCNC(=O)c1c(N)n(/N=C/c2ccc(F)cc2)c2nc3ccccc3nc12	·	·	3	0	29	·	·
COc1cccc(/C=N/NC(=O)c2ccc3nc[nH]c3c2)c1O	-38	38	-2	-6	7	·	·
COc1cc(CN(C(=S)NCC(=O)NC2CC2)C2CCCC2)cc(OC)c1OC	-10	10	3	9.6*	·	-3	0
O=S1(=O)CCSC[C@@H](CN2CCCC2)N1	·	·	·	1	·	·	·
Cc1ccc(C(=O)N2CCC[C@@H]2C(=O)N2CCC[C@@H]2C(=O)NCc2ccccc2)cc1C	·	·	·	-5	·	·	·
C=C(C)c1cccc(C(C)(C)NC(=O)N2CCCC(C(N)=O)C2)c1 (stereo not given)	7	-7	-8	-1	-4	·	·
CCOC(=O)c1cccc(NC(=O)CN(C)S(=O)(=O)c2ccc(C)c(C)c2)c1	·	·	·	-2	·	·	·
O=C(NCc1ccco1)c1ccc(-c2cccc(Cl)c2)o1	-9	9	4	9.6*	-5	13*	5.3*
CC(/C=C1\SC(=S)N(NC(=O)c2ccc(O)cc2)C1=O)=C\c1ccccc1	30	-30	1	9.0*	·	1	1
COC(=O)[C@@]1(Cc2ccc(F)cc2)[C@H]2c3cc(C(=O)N4CCCC4)n(CCF)c3C[C@H]2CN1C(=O)c1ccccc1	·	·	·	-2	·	·	·
SMILES	SR-BI DiI-HDL act	SR-BI DiI inh	Vif imaging	SMARCA2 activ	H9c2 TAG inh	SMARCA2 conf	VP16 Luc act
Cc1ccc(NC(=O)c2ccc([N+](=O)[O-])o2)c(C)c1	13	-13	11	7	91	·	·
CC(=O)NC(=S)Nc1ccc(-c2nc3ccc(C)cc3s2)cc1	-29	29	-10	18*	·	5	9.2*
COc1ccc(C(NC(=O)c2ccco2)c2ccc(OC)c(OC)c2)cc1OC	16	-16	3	9.0*	·	-1	1
CCOC(=O)Nc1ccc2c(C)cc(=O)oc2c1	1	-1	-7	11*	·	2	8.7*
COc1cc(/C=C(\C#N)C(=O)Nc2ccccc2)ccc1OCCN1CCOCC1	-55	55	2	8.5*	11	5	6.0*
O=C(c1ccccc1)c1ccc2c(c1)OCCCO2	0	0	-5	11*	5	8.1*	8.9*
CCCNC(=O)C1(C)CCCN(C(=O)c2cccc(Cl)c2)C1 (stereo not given)	·	·	·	9.3*	-1	0	1
CC(C)[C@H](NC(=O)C1CC1)C(=O)N1CCC[C@H]1C(=O)NCCc1ccccc1Cl	·	·	·	1	·	·	·
Cc1ccccc1NC(=S)NNC(=O)c1ccoc1C	2	-2	2	2	·	·	·
O=C(N/N=C/c1ccsc1)c1ccc2c(c1)OCO2	19	-19	-2	1	-4	·	·
COc1cc(N2CCCC2)c(OC)cc1/C=C(/C#N)c1ccc(Br)cc1	-2	2	9	-7	·	·	·
CC(=O)Nc1ccc(-c2nnn(CC(=O)c3ccc(F)cc3)n2)cc1Cl	-24	24	8	-3	-6	·	·
Cc1cc2c(c(=O)o1)[C@@]1(C(=O)N(c3ccccc3)c3ccccc31)C1=C(CCCC1=O)O2	·	·	·	-5	·	·	·
CCc1cccc(CC)c1NC(=O)C(CC)Sc1nc2ccncc2[nH]1 (stereo not given)	17	-16	5	8.3*	-7	0	1
COc1cccc(C(=O)Nc2ccc3c(C)cc(=O)oc3c2)c1	-12	12	2	13*	12	11*	14*
CCC(C)Oc1cc(-c2ccnc(Nc3cccc(Cl)c3)n2)ccn1 (stereo not given)	-26	26	-6	2	-10	·	·
Cc1ccc(NC(=O)CCc2c(C)nn(-c3ccc(N4CCCCC4)nn3)c2C)cc1	-44	44	-3	2	·	·	·
COc1ccc(CN2C[C@]3(C=C(C)Cn4c(=O)n(-c5ccccc5)c(=O)n43)N(C(=O)OCc3ccccc3)C2=NC(=O)c2ccccc2)c(OC)c1	·	·	·	8.6*	·	0	0
COc1ccc2c(=O)cc(-c3ccccc3F)oc2c1	·	·	-2	9.9*	0	8.4*	5.6*
Cc1cn([C@H]2C[C@H](O)[C@@H](/C=C/C(=O)NCc3ccc(N(C)C)cc3)O2)c(=O)[nH]c1=O	·	·	-5	-2	·	·	·
CN(C)c1ccc(/C=N/NC(=O)c2ccccn2)cc1	2	-2	-10	8.0*	-11	6	7.5*
CCN(CC)CCNC(=O)Cc1c(C(=O)O)n(C)c2ccccc12	-2	2	8	9.5*	-8	-1	0
CCN(CC)C(=O)C1=C(C)N(Cc2ccc(F)cc2)C(=O)C(CC(=O)NCc2ccco2)C1 (stereo not given)	·	·	0	8.4*	-2	-6	1
COC(=O)c1sc(-c2ccc(Cl)cc2)cc1NC(=O)/C=C/C(=O)O	11	-11	2	9.1*	23	0	-1
Cc1cc(Oc2cccnc2)ccc1NC(=O)Cc1c[nH]c2ccccc12	·	·	·	1	·	·	·

Screens (PubChem)
